Results of several laboratories.
Cell line: HepG2
Read-out: cell growth or viability

COc1cccc(NC(=O)CN2C(=O)/C(=C/c3cccs3)SC2=S)c1 — inhibition (MTT; 10 µM): 12.2%
Cc1ccc(-c2cc(-c3ccc4oc(=O)cc(C)c4c3O)nc(N)n2)cc1 — inhibition (MTT; 8 µg/mL, 72 h): 0%
CCn1cc(-c2nc(C)no2)c(=O)c2cc(F)c(N3CCCCC3)cc21 — EC50 (ATP luminescence; 48 h): > 40 µM
CCOC(=O)c1ccc(-n2c(-c3ccc(C)cc3)cc(-c3ccc(O)cc3)c(C#N)c2=O)cc1 — viability (MTT; 3.125 µM, 24 h): 88%
CC(=O)Nc1cccc(-n2c(=O)n(C3CC3)c(=O)c3c(Nc4ccc(I)cc4F)n(C)c(=O)c(C)c32)c1 — viability (resazurin; 390 pM, 72 h): 103%
c1ccc2[nH]c(-c3ccc4c(c3)OCO4)nc2c1 — IC50 (MTT; 48 h): > 100 µM
C[C@H]1[C@@H](CC(=O)NCC(=O)N[C@@H](CC(=O)NC(C)(C)C)C(=O)NCCNC(=O)c2cc(-c3ccccc3F)ccc2F)O[C@@H]2O[C@@]3(C)CC[C@H]4[C@H](C)CC[C@@H]1[C@@]24OO3 — EC50 (ATP luminescence; 72 h): 5.8 µM
Cc1cc(Nc2ccc(C(=O)N/N=C/c3cc4ccccc4[nH]3)cc2)c2cccc(O)c2n1 — inhibition (MTT; 20 µM): 54.1%
O=C(CN1C(=O)/C(=C/c2ccc[nH]2)SC1=S)Nc1ccccc1 — inhibition (MTT; 10 µM): 9.65%
Cc1cc(=O)oc2ccc(-c3cc(-c4cccc(Cl)c4)nc(N)n3)c(O)c12 — inhibition (MTT; 128 µg/mL, 72 h): 31%
CC(C)(CO)Cn1nc(-c2ccc3nc(OC4CC4)ccc3c2)c2c(N)ncnc21 — GI50: > 10 µM
COc1ccc(NC(=O)c2c(Nc3ccccc3)sc(C#N)c2NC(=O)CNc2ccc(Cl)cc2)cc1 — viability (SRB; 1 µM, 48 h): 45.3%
O=C(CN1C(=O)/C(=C/c2cccc(O)c2)SC1=S)Nc1ccccc1 — inhibition (MTT; 10 µM): 5.11%
Cc1cc(=O)oc2ccc(-c3cc(-c4ccc(Cl)cc4)nc(N)n3)c(O)c12 — inhibition (MTT; 128 µg/mL, 72 h): 87%
Cc1ccc2nc(-c3c4ccccc4cc4ccccc34)[nH]c2c1 — IC50 (MTT; 48 h): 21.4 µM
COc1ccc(NC(=O)c2c(Nc3ccccc3)sc(C#N)c2NC(=O)CNc2ccc(OC)c(OC)c2)cc1 — viability (SRB; 1 nM, 48 h): 100%
CCCC1CCN(c2cc3c(cc2F)c(=O)c(C(=O)OCC)cn3CC)CC1 — EC50 (ATP luminescence; 48 h): > 40 µM
Clc1ccc(-c2nc3ccccc3n2Cc2ccccc2)cc1 — IC50 (MTT): 47.2 µM
CCOC(=O)c1ccc(-n2c(C)cc(C)c(C#N)c2=O)cc1 — viability (MTT; 25 µM, 24 h): 64.7%
O=[N+]([O-])c1ccc(-c2nc3ccccc3n2Cc2ccccc2)cc1 — IC50 (MTT): 7.8 µM
CCn1cc(-c2nnc(-c3cccnc3)o2)c(=O)c2cc(F)c(N3CCC(C)CC3)cc21 — EC50 (ATP luminescence; 48 h): > 40 µM
COc1ccc(NC(=O)c2c(Nc3ccccc3)sc(C(=O)NN=Cc3ccccc3)c2NC(C)=O)cc1 — viability (SRB; 1 µM, 48 h): 72%
CCOc1cc(-c2nc3ccc(C)cc3[nH]2)ccc1O — IC50 (MTT; 48 h): 77.1 µM
Cc1cc(Nc2ccc(C(=O)N/N=C/c3cccs3)cc2)c2cccc(O)c2n1 — inhibition (MTT; 20 µM): 49%
CCOC(=O)c1ccc(N2C(N)=C(C#N)C3(C(=O)Nc4ccccc43)C(C#N)=C2O)cc1 (stereo not drawn) — viability (MTT; 25 µM, 24 h): 23.5%
COc1ccc(NC(=O)c2c(Nc3ccccc3)sc(C#N)c2NC(=O)CNc2ccccc2)cc1 — viability (SRB; 10 µM, 48 h): 90.4%
COc1ccccc1/C=C1\SC(=S)N(CC(=O)Nc2ccccc2)C1=O — inhibition (MTT; 10 µM): 25.6%
O=C(N/N=C/c1cccn1CCCN1CCCC1)Nc1cc2c(Nc3ccc(F)c(Cl)c3)ncnc2cc1O[C@H]1CCOC1 — IC50 (MTT; 72 h): 0.67 µM
COc1ccc(NC(=O)c2c(Nc3ccccc3)sc(C#N)c2NC(=O)CNc2ccc(O)cc2)cc1 — viability (SRB; 10 µM, 48 h): 61.6%
Cc1cc(=O)oc2ccc(-c3cc(-c4ccccc4)nc(N)n3)c(O)c12 — inhibition (MTT; 128 µg/mL, 72 h): 20%
CCn1cc(-c2nc(C)no2)c(=O)c2cc(F)c(N3CCCC3)cc21 — EC50 (ATP luminescence; 48 h): > 40 µM
COc1ccc(-c2cc(-c3ccc4oc(=O)cc(C)c4c3O)nc(N)n2)cc1 — inhibition (MTT; 128 µg/mL, 72 h): 40%
Cc1ccc2nc(-c3ccc4c(c3)OCO4)[nH]c2c1 — IC50 (MTT; 48 h): 79 µM
Cc1cc(=O)oc2ccc(-c3cc(-c4cccs4)nc(N)n3)c(O)c12 — inhibition (MTT; 8 µg/mL, 72 h): 0%
CCOC(=O)c1ccc(-n2c(N)c(C#N)c(CC#N)c(C#N)c2=O)cc1 — viability (MTT; 1.56 µM, 24 h): 100%
COc1ccc(NC(=O)c2c(Nc3ccccc3)sc(C(=O)NN=Cc3ccc(Cl)cc3)c2NC(C)=O)cc1 — viability (SRB; 100 µM, 48 h): 52.6%
CCN(CC)C/C=N/NC(=O)Nc1cc2c(Nc3ccc(F)c(Cl)c3)ncnc2cc1OC — IC50 (MTT; 72 h): 2.15 µM
O=C(CN1C(=O)/C(=C/c2ccncc2)SC1=S)Nc1ccccc1 — inhibition (MTT; 10 µM): 11.8%
CCOC(=O)c1ccc(NC(=O)C2=C3C(=Nc4ccccc43)NC2=O)cc1 — viability (MTT; 3.125 µM, 24 h): 100%
O=C(CN1C(=O)/C(=C/c2ccccc2F)SC1=S)Nc1ccccc1 — inhibition (MTT; 10 µM): 7.65%
Cc1ccc2nc(-c3ccc([N+](=O)[O-])cc3)[nH]c2c1 — IC50 (MTT; 48 h): 18.6 µM
COc1ccc(NC(=O)c2c(Nc3ccccc3)sc(C(=O)NN=Cc3cc(OC)c(OC)c(OC)c3)c2NC(C)=O)cc1 — viability (SRB; 1 nM, 48 h): 97.3%
CCOC(=O)c1cn(CC)c2cc(N3CCC(Cc4ccccc4)CC3)c(F)cc2c1=O — EC50 (ATP luminescence; 48 h): > 40 µM
CCOC(=O)c1ccc(-n2c(C)cc(/C=C/c3ccc(OC)cc3)c(C#N)c2=O)cc1 — viability (MTT; 3.125 µM, 24 h): 100%
COc1ccc(NCC(=O)Nc2c(C#N)sc(Nc3ccccc3)c2C(=O)Nc2ccc(OC)cc2)cc1 — viability (SRB; 1 µM, 48 h): 71.6%
O=C(CN1C(=O)/C(=C/C2CC2)SC1=S)Nc1ccccc1 — inhibition (MTT; 10 µM): 11%
CCOC(=O)c1ccc(-n2c(C)cc(/C=C/c3ccc(OCC)cc3)c(C#N)c2=O)cc1 — viability (MTT; 12.5 µM, 24 h): 90.3%
COc1ccc(-c2nc3ccccc3[nH]2)cc1O — IC50 (MTT; 48 h): 64.2 µM
